# From PubChem BioAssay
# ABCB1 block = ABCB1 efflux pump inhibitors, primary screen, cell-based, multiplex, flow cytometry, ABCG2 counter-screen; ATP-dependent translocase ABCB1 (Homo sapiens), P08183; CCRF-Adr cells, JC-1 efflux; inhibition, % at 6.6 µM; 0.067% of 190,000 active; AID 1326, 2008; in the data active = inhibition above about 40%;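 note: higher value means more JC-1 retained so stronger ABCB1 efflux block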
# WT yeast gro inh = growth inhibition of WT strain, primary screen, mitochondrial fusion inhibitor project, WT and mutant strains, chemical genetic | mitochondrial fusion phenotypic screen | inhibition, % at 10 µM | 2.1% of 190,000 active | AID 1362, 2008; in the data active = inhibition above about 58%; tested in S. cerevisiae
# L major viab = Leishmania major promastigote growth inhibition, primary screen. Leishmania major promastigotes, resazurin fluorescence viability. inhibition, % at 10 µM. 9% of 200,000 active. AID 1063, 2008; in the data active = inhibition above about 50%;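 note: promastigotes grown with compound for 44 hours at 28 °C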
# ABCG2 block = ABCG2 efflux pump inhibitors, primary screen, multiplex with ABCB1, IgMXP3 cells, flow cytometry | JC-1 efflux | inhibition, % at 6.6 µM | 0.1% of 190,000 active | AID 1325, 2008;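 active = inhibition above 80%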
#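 Test system: IgMXP3 cells (ABCG2) mixed with DDAO far-red-labelled CCRF-Adr cells (ABCB1). Reagent: JC-1 transporter substrate. Compound dosing: single test compound dose, 6.6 µM final. Times: 10 min compound exposure, 25 °C. Detection: flow cytometry of retained JC-1 fluorescence. Read-out basis: efflux inhibition in percent versus controls. Controls: nicardipine and DMSO wells.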
# RAM inhibit = inhibitors of the yeast RAM network, primary screen, dse1pr::URA3 reporter, 5-FOA selection; inhibition, % at 50 µM; 1.8% of 190,000 active; S. cerevisiae dse1pr::URA3 reporter, 5-FOA growth OD615, 2 d; analog-sensitive cbk1-as2 kinase mutant strain;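 active = inhibition above a set limit, 3 SD over mean compound inhibition, cut at about 8.4% in these data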;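 note: inhibition rescues growth on 5-FOA so higher OD means more RAM inhibition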
# ABCB1 single pt = ABCB1 efflux pump inhibitors, confirmation, cell-based, single point, ABCG2 counter-screen | CCRF-Adr cells, JC-1 efflux, flow cytometry | AID 1451, 2008 | 7% of 270 active | shares compounds with ABCG2 block | inhibition, % at 6.6 µM;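 active = inhibition of pump activity above 50%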
# ABCG2 single pt = ABCG2 efflux pump inhibitors, confirmation, single point, IgMXP3 cells, ABCB1 counter-screen paired | shares compounds with ABCG2 block | JC-1 efflux, flow cytometry | inhibition, % at 6.6 µM | 6% of 270 active | AID 1453, 2008;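 active = inhibition above 50%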
# IgMXP3 fluor = compound autofluorescence in ABCG2-expressing IgMXP3 cells, confirmation, artefact control for ABC transporter inhibitor project, cell-based, 488/530 nm, flow cytometry | AID 1480, 2009 | compound autofluorescence 488/530 nm; stronger effect = higher value | fluorescence at 6.6 µM | 30% of 270 active | shares compounds with ABCG2 block;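 active = fluorescence in ABCG2-expressing cells above the plate's control-well mean plus 3 SD, cut at about 15 in these data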
# CCRF autofluor = compound autofluorescence in ABCB1-expressing CCRF-Adr cells, confirmation, artefact control for ABC transporter inhibitor project, cell-based, 488/530 nm, flow cytometry | shares compounds with ABCG2 block | compound autofluorescence 488/530 nm; stronger effect = higher value | fluorescence at 6.6 µM | 30% of 270 active;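 active = fluorescence beyond the plate control mean plus 3 SD, with a fluorescence-to-maximum score over 2, cut at about 25 in these data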
# A number is an active result; . = inactive; / = not tested or not shown; + = active, no number. A selection: hits, their analogues and other compounds. The true share with any hit is near 12%.
SMILES,ABCB1 block,WT yeast gro inh,L major viab,ABCG2 block,RAM inhibit,ABCB1 single pt,ABCG2 single pt,IgMXP3 fluor,CCRF autofluor
COc1cc(C(=O)N2CCN(C/C=C/c3ccccc3)CC2)cc(OC)c1OC,.,.,.,.,.,/,/,/,/
COc1cc(-c2nnc3sc(C4CCCCC4)nn23)cc(OC)c1OC,.,.,.,.,.,/,/,/,/
CCOCCCNc1nc2c(C)cccn2c(=O)c1/C=C1\SC(=S)N(CC(C)C)C1=O,48.4,.,.,141.0,.,.,.,43.8,211
C/C(=N/NC(=O)c1ccc2nc[nH]c2c1)c1cccs1,.,.,.,.,.,/,/,/,/
CN(CC(=O)Nc1ccc(S(=O)(=O)N2CCCC2)cc1)CC(=O)Nc1cccc(F)c1,.,.,.,.,.,/,/,/,/
Cc1ccccc1Cn1cc(S(=O)(=O)CC(=O)Nc2nccs2)c2ccccc21,.,.,.,83.5,8.4,.,.,.,.
O=C(O)c1cn(-c2ccc(F)cc2)c(=O)c2ccccc12,.,.,.,.,.,/,/,/,/
O=C(OCc1cn(-c2ccc(Cl)c(Cl)c2)nn1)c1ccccc1,.,.,.,.,.,/,/,/,/
CCCCOC(=O)Nc1ccc(C(=O)OCCC)cc1,.,.,.,.,.,.,.,.,.
CCOc1ccc(C(=O)Nc2cc(-c3nc4ccccc4[nH]3)ccc2C)cc1[N+](=O)[O-],.,.,.,.,.,/,/,/,/
O=C(CN1C(=O)C2CC=CCC2C1=O)Nc1nc2ccccc2s1 (stereo not drawn),.,.,.,.,.,/,/,/,/
Cc1cc(NC(=O)/C=C/c2ccc(Cl)cc2)no1,.,.,.,.,.,/,/,/,/
CCN1/C(=C/c2ccc3cccc(C)c3[n+]2CC)Sc2ccccc21,.,62,101,+,.,.,69,304,305
O=S(=O)(c1ccc(Cl)cc1)N1CCN=C1SCc1ccc(Cl)c(Cl)c1,.,.,.,85.9,.,.,.,.,.
COc1ccc(CCNC(=O)COC(=O)/C=C/c2ccc(OC)c(OC)c2)cc1,.,.,.,89,.,.,56,.,.
COCc1cc(CN2CCN(Cc3ccsc3)C(CCO)C2)ccc1OC (stereo not drawn),.,.,.,.,.,/,/,/,/
COc1ccc(NC(=O)Nc2ccon2)c(OC)c1,.,.,.,.,.,/,/,/,/
CC1CC(CCC(=O)NC(=S)Nc2ccc(Cl)cn2)C(=O)O1 (stereo not drawn),.,.,.,.,.,/,/,/,/
O=[N+]([O-])c1ccc(Nc2nc(Cl)nc(NCCO)n2)cc1,.,.,.,.,.,.,54.5,.,.
CN(C)c1ccc(P(=O)(Nc2cccc(C(F)(F)F)c2)N2CCOCC2)c(NC(=O)c2cccs2)c1 (stereo not drawn),50.7,.,59.0,.,.,74.7,.,.,.
CCc1ccccc1NC(=O)CN(C)C(=O)CSc1nn(-c2ccccc2)c(=S)s1,.,.,.,.,.,/,/,/,/
CCC(=O)Nc1cccc(C(=O)OCc2cccc([N+](=O)[O-])c2)c1,.,.,.,92.6,.,.,.,.,.
N#CCC(=O)Nc1ccc(C(F)(F)F)cc1N1CCOCC1,.,.,.,.,.,/,/,/,/
Cc1cc(-c2sccc2Br)nc(-n2cccc2)n1,.,68.9,.,92.3,.,.,.,.,.
